Assay results published in ChEMBL document CHEMBL4406881, “Design, synthesis and biological evaluation of benzoylacrylic acid shikonin ester derivatives as irreversible dual inhibitors of tubulin and EGFR” (Bioorg Med Chem, 2019).

Key:
[1] = Cytotoxicity against human LO2 cells assessed as reduction in cell viability after 24 hrs by MTT assay; assay type: cell-based, L02
Outline: (§1)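 MTT colorimetric assay. Cells in log phase in medium with 10% FBS were seeded at 10⁴ cells/well and left overnight at 37 °C, 5% CO₂ to reattach. Compounds were added at 0.1, 1, 10 and 100 μM in 10% FBS for 24 h. IC50 reported as mean ± SD of three independent experiments.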

[2] = system: HeLa; test: Antiproliferative activity against human HeLa cells assessed as reduction in cell viability after 24 hrs by MTT assay; assay type: functional, cell-based; outline: as §1
[3] = system: MCF7; test: Antiproliferative activity against human MCF7 cells assessed as reduction in cell viability after 24 hrs by MTT assay; assay type: functional, cell-based; details: MCF7, 24 h; outline: as §1
[4] = system: A549; test: Antiproliferative activity against human A549 cells assessed as reduction in cell viability after 24 hrs by MTT assay; assay type: functional, cell-based; details: A549, 24 h
[5] = system: NCI-H460; test: Antiproliferative activity against human H460 cells assessed as reduction in cell viability after 24 hrs by MTT assay; assay type: functional, cell-based; details: NCI-H460, 24 h; outline: as §1
[6] = system: NCI-H1975; test: Antiproliferative activity against human NCI-H1975 cells assessed as reduction in cell viability after 24 hrs by MTT assay; assay type: functional, cell-based; details: NCI-H1975, 24 h; outline: as §1
[7] = molecular target: T1, Epidermal growth factor receptor (Homo sapiens, UniProt P00533); test: Inhibition of C-terminal His-tagged N-terminal GST-tagged human EGFR (668 to 1210 residues) expressed in baculovirus infected Sf9 cells after 30 mins in presence of gamma-[32p-ATP] binding assay
[8] = molecular target: T1, Epidermal growth factor receptor; test: Potency index, ratio of shi-konin IC50 to compound IC50 for inhibition of C-terminal His-tagged N-terminal GST-tagged human EGFR (668 to 1210 residues) expressed in baculovirus infected Sf9 cells after 30 mins in presence of gamma-[32p-ATP] binding assay
[9] = molecular target: Tubulin (Homo sapiens) (UniProt P68371+Q9H4B7+P0DPH7+P68366+Q13509+Q71U36+P04350+Q3ZCM7+P07437+P68363+Q9BQE3+Q6PEY2+Q13885+Q9BVA1+Q9BUF5); test: Inhibition of microtubule polymerization in human A549 cells assessed as polymerized tubulin expression at 1 uM after 24 hrs by immuno blot analysis; assay type: cell-based
[10] = Toxicity in ip dosed Balb/c mouse xenografted with human A549 cells assessed as reduction in body weight at 2 mg/kg, ip administered once every two days for 32 days and measured for every 2 days; assay type: organism-based; details: in vivo
Outline: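 Female BALB/c nude mice (5-6 weeks) received 6×10^6 A549 cells s.c. in the flank. After two weeks (tumours ~90 mm³) they were split into 5 groups (n = 8). Dosing was 2 or 4 mg/kg, dissolved in DMSO, i.p. once every two days for 16 doses; DMSO vehicle served as control. Body weight and tumour volume (L×S²/2) were recorded every two days; mice were killed at day 32.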

[11] = system: A549; test: Induction of apoptosis in human A549 cells assessed as low mitochondrial membrane potential after 20 mins by JC-1 staining-based flow cytometric analysis (reference value: 6.3%); assay type: functional
[12] = system: A549; test: Induction of apoptosis in human A549 cells assessed as high mitochondrial membrane potential after 20 mins by JC-1 staining-based flow cytometric analysis (reference value: 90.6%); assay type: functional

T1 sequence (P00533 whole entry, the tested form may be a part): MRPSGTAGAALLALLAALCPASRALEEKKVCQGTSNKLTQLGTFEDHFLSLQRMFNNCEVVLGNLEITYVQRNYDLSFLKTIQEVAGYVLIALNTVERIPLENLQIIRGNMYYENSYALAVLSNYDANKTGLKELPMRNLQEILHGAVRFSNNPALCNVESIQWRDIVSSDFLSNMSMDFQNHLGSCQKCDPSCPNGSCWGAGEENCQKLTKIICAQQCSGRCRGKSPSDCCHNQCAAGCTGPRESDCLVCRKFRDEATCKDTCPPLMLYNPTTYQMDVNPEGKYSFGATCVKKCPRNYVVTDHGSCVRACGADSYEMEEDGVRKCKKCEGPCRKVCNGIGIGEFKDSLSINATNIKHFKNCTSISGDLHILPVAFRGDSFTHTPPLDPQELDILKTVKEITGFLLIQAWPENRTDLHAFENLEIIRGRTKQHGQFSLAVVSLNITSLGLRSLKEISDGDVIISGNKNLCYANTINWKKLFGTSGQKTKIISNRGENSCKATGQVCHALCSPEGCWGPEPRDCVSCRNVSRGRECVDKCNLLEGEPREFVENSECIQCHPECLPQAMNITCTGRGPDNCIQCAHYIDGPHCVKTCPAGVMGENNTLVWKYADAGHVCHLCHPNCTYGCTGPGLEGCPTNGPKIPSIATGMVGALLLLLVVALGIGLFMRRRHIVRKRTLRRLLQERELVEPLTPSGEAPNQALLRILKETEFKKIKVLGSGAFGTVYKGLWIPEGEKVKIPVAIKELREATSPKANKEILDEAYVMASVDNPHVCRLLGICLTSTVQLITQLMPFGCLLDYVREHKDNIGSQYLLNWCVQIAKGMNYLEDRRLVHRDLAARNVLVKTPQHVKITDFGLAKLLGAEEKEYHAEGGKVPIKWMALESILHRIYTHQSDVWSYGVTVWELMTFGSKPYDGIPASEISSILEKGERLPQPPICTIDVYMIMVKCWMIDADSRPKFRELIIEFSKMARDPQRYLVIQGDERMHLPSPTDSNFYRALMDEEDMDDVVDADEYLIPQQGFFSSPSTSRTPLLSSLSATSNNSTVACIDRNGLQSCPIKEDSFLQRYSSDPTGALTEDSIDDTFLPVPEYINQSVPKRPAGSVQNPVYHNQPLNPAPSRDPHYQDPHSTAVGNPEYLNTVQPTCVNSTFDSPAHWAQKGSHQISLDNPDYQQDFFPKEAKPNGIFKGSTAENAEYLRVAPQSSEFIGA

| IC50 [2] | IC50 [3] | IC50 [4] | IC50 [5] | IC50 [6] | IC50 [7] | Ratio IC50 [8] | fold change (FC) [9] | Structure (SMILES) | CC50 at 24 h [1] | Activity [10] | Activity [11] | Activity [12] |
| --- | --- | --- | --- | --- | --- | --- | --- | --- | --- | --- | --- | --- |
| 8.96 µM | 9.14 µM | 9.72 µM | 11.4 µM | 10.2 µM | 0.0452 µM | – | – | CC(C)=CC[C@@H](OC(=O)/C=C\C(=O)c1ccc(C)cc1)C1=CC(=O)c2c(O)ccc(O)c2C1=O | 64.2 µM | – | – | – |
| 14.2 µM | 10.1 µM | 13.4 µM | 8.35 µM | 7.26 µM | 0.0234 µM | 6 | – | CC(C)=CC[C@@H](OC(=O)/C=C\C(=O)c1cc(F)ccc1C)C1=CC(=O)c2c(O)ccc(O)c2C1=O | 93.5 µM | – | – | – |
| 6.39 µM | 7.62 µM | – | 6.14 µM | 5.55 µM | – | – | – | CN(C)C/C=C/C(=O)Nc1cc2c(Nc3ccc(F)c(Cl)c3)ncnc2cc1O[C@H]1CCOC1 [AFATINIB] | 25.3 µM | – | – | – |
| 10.2 µM | 5.28 µM | 13.1 µM | 13.2 µM | 10.2 µM | > 0.15 µM | – | – | CC(C)=CC[C@@H](OC(=O)/C=C\C(=O)c1cc(C)ccc1C)C1=CC(=O)c2c(O)ccc(O)c2C1=O | 78.1 µM | – | – | – |
| – | – | – | – | – | – | – | 0.82 | CC(=O)O[C@H]1C(=O)[C@@]2(C)[C@H]([C@H](OC(=O)c3ccccc3)[C@]3(O)C[C@H](OC(=O)[C@H](O)[C@@H](NC(=O)c4ccccc4)c4ccccc4)C(C)=C1C3(C)C)[C@]1(OC(C)=O)CO[C@@H]1C[C@@H]2O | – | – | – | – |
| 8.27 µM | 7.68 µM | 9.39 µM | 10.1 µM | 7.25 µM | 0.107 µM | – | – | CC(C)=CC[C@@H](OC(=O)/C=C\C(=O)c1ccc(C)c(F)c1)C1=CC(=O)c2c(O)ccc(O)c2C1=O | > 100 µM | – | – | – |
| 10.1 µM | 14.3 µM | 9.12 µM | 11.3 µM | 15.7 µM | 0.119 µM | – | – | CC(C)=CC[C@@H](OC(=O)/C=C\C(=O)c1ccc(C)c(C)c1)C1=CC(=O)c2c(O)ccc(O)c2C1=O | 88.4 µM | – | – | – |
| 17.2 µM | 14.3 µM | 15.4 µM | 4.21 µM | 22.5 µM | > 0.15 µM | – | – | CC(C)=CC[C@@H](OC(=O)/C=C\C(=O)c1ccc(C)c(Br)c1)C1=CC(=O)c2c(O)ccc(O)c2C1=O | > 100 µM | – | – | – |
| 11.4 µM | 9.62 µM | 8.52 µM | 11.7 µM | 11.8 µM | 0.0325 µM | – | – | CC(C)=CC[C@@H](OC(=O)/C=C\C(=O)c1ccc(Cl)cc1)C1=CC(=O)c2c(O)ccc(O)c2C1=O | > 100 µM | – | – | – |
| 18.6 µM | 7.89 µM | 10.2 µM | 9.17 µM | 16.6 µM | > 0.15 µM | – | – | CC(C)=CC[C@@H](OC(=O)/C=C\C(=O)c1ccc(C)cc1C)C1=CC(=O)c2c(O)ccc(O)c2C1=O | > 100 µM | – | – | – |
| 15.2 µM | 9.37 µM | 14.5 µM | 16.4 µM | 12.4 µM | 0.0508 µM | – | – | CCc1ccc(C(=O)/C=C\C(=O)O[C@H](CC=C(C)C)C2=CC(=O)c3c(O)ccc(O)c3C2=O)cc1 | 92.4 µM | – | – | – |
| 15.1 µM | 6.64 µM | 12.6 µM | 13.6 µM | 9.56 µM | 0.12 µM | – | – | CC(C)=CC[C@@H](OC(=O)/C=C\C(=O)c1ccc(C)cc1F)C1=CC(=O)c2c(O)ccc(O)c2C1=O | > 100 µM | – | – | – |
| 8.02 µM | 9.31 µM | 9.19 µM | 6.51 µM | 13.3 µM | 0.12 µM | – | – | CC(C)=CC[C@@H](OC(=O)/C=C\C(=O)c1ccc(Br)cc1)C1=CC(=O)c2c(O)ccc(O)c2C1=O | > 100 µM | – | – | – |
| 9.34 µM | 18.6 µM | 13.2 µM | 10.3 µM | 18.3 µM | 0.146 µM | – | – | CC(C)=CC[C@@H](OC(=O)/C=C\C(=O)c1cc(Cl)ccc1C)C1=CC(=O)c2c(O)ccc(O)c2C1=O | 83.3 µM | – | – | – |
| 10.1 µM | 6.63 µM | 6.23 µM | 8.16 µM | 9.56 µM | 0.105 µM | – | – | CC(C)=CC[C@@H](OC(=O)/C=C\C(=O)c1ccc(C)cc1Cl)C1=CC(=O)c2c(O)ccc(O)c2C1=O | > 100 µM | – | – | – |
| 7.84 µM | 9.55 µM | 6.13 µM | 5.04 µM | 4.28 µM | 0.139 µM | – | – | CC(C)=CC[C@@H](O)C1=CC(=O)c2c(O)ccc(O)c2C1=O [SHIKONIN] | 12.2 µM | Toxic | – | – |
| 17.6 µM | 19.4 µM | 7.51 µM | 4.59 µM | 10.3 µM | > 0.15 µM | – | – | CC(C)=CC[C@@H](OC(=O)/C=C\C(=O)c1ccccc1)C1=CC(=O)c2c(O)ccc(O)c2C1=O | > 100 µM | – | – | – |
| – | – | – | – | – | – | – | – | N#CC(C#N)=NNc1cccc(Cl)c1 [CARBONYL CYANIDE M-CHLOROPHENYLHYDRAZONE] | – | – | 67.9% | 26.5% |
